{"data": "Published values pooled from the literature", "target": "LIM domain kinase 2 (LIMK2, Homo sapiens, UniProt P53671)", "note": "Compare with care: the assays were run in different laboratories."}
{"Compound": "CCOc1cc(-c2nncn2C)ccc1Nc1ncc2cc(C)nc(NCC(C)(C)C)c2n1", "effect on": "cell-free assay", "technique": "TR-FRET", "concentration": "1 µM", "endpoint": "inhibition", "value": "≤ 15%"}
{"Compound": "COc1cc(Cl)c(C(=O)N[C@@H](CN[C@H]2CC[C@@H](N)CC2)Cc2ccc(C#N)cc2)cc1-c1ccc(CN[C@H](C)c2ccc(C)cc2)o1", "effect on": "enzyme activity", "action": "inhibitor", "concentration": "1 µM", "endpoint": "remaining activity", "value": "101%"}
{"Compound": "CC(C)(C)c1nc(-c2cccc(NS(=O)(=O)c3c(F)cccc3F)c2F)c(-c2ccnc(N)n2)s1", "effect on": "enzyme activity", "action": "inhibitor", "technique": "radiometric", "concentration": "1 µM", "endpoint": "remaining activity", "value": "87%"}
{"Compound": "O=C(NCc1ncc(C(F)(F)F)cc1Cl)c1ccc2c(c1)C1(CCS(=O)(=O)CC1)[C@@H](C1CC1)N2S(=O)(=O)c1ccc(F)cc1", "effect on": "cell-free assay", "technique": "competition with immobilised ligand", "concentration": "1 µM", "endpoint": "remaining binding", "value": "94%"}
{"Compound": "CC(C)(C)c1nc2c(s1)c1nc(N)ncc1c1ccc(NS(=O)(=O)c3c(F)cccc3F)c(F)c12", "effect on": "enzyme activity", "action": "inhibitor", "technique": "radiometric", "concentration": "1 µM", "endpoint": "remaining activity", "value": "92%"}
{"Compound": "O=C(N[C@H]1CCCCC/C=C\\C2C[C@@]2(C(=O)O)NC(=O)[C@@H]2C[C@@H](Oc3ccncc3)CN2C1=O)OC1CCCC1 (stereo partly drawn)", "effect on": "binding", "technique": "competition with immobilised ligand", "concentration": "1 µM", "endpoint": "remaining binding", "value": "93%"}
{"Compound": "Cc1ccc(C(=O)Nc2ccc(CN3CCN(C)CC3)c(C(F)(F)F)c2)cc1C#Cc1cnc2cccnn12", "effect on": "enzyme activity", "action": "inhibitor", "concentration": "23.5 nM", "endpoint": "remaining activity", "value": "100%"}
{"Compound": "c1cnn2ncc(-c3ccnc(N4CCC45COC5)n3)c2c1", "effect on": "binding", "concentration": "1 µM", "endpoint": "remaining binding", "value": "82%"}
{"Compound": "Cc1sc(C(=O)NC2COC2)cc1-n1cc(NC(=O)Nc2c(F)cccc2Cl)cn1", "effect on": "enzyme activity", "action": "inhibitor", "concentration": "10 µM", "endpoint": "remaining activity", "value": "113%"}
{"Compound": "CN1CC(Oc2cnc(C#N)cc2-c2ccn3nc(NC(=O)C4CC4)cc3c2)C1", "effect on": "enzyme activity", "action": "inhibitor", "concentration": "1 µM", "endpoint": "inhibition", "value": "5%"}
{"Compound": "O=C(Nc1cnn(-c2csc(C(=O)NC3COC3)c2)c1)Nc1ccccc1Cl", "effect on": "enzyme activity", "action": "inhibitor", "concentration": "5 µM", "endpoint": "remaining activity", "value": "96.8%"}
{"Compound": "Nc1ncnc2occ(-c3ccc(NC(=O)Nc4cc(C(F)(F)F)ccc4F)cc3)c12", "effect on": "cell-free assay", "action": "inhibitor", "concentration": "20 µM", "endpoint": "remaining signal", "value": "8.8%"}
